# Experimental data: publication PMC7825275 (Cancer chemotherapy and pharmacology, 2019)
# Test system: patients with advanced solid tumors
# Assay: Toxicity by grade
# Type: in vivo, human
# How it was run: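 Adverse events were tabulated descriptively as maximum grade in three groups: the chemotherapy-only lead-in cycle, the first veliparib-containing cycle, and all cycles. CBC and serum chemistry including liver function tests were drawn weekly during cycles 1–2, then at the start of every cycle. Veliparib was oral, twice daily on days 1–7; carboplatin/paclitaxel were IV every 21 days.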
# [1] = first cycle including veliparib with carboplatin and paclitaxel, n=73
# [2] = veliparib with carboplatin and paclitaxel
smiles,measurement,setting,value
C[C@]1(c2nc3c(C(N)=O)cccc3[nH]2)CCCN1 [veliparib],"Fever, Grade 4",[1],0 number of patients (%)
same,"Flu like symptoms, Any Grade",[1],1 (1) number of patients (%)
same,"Flu like symptoms, Grade 1",[1],1 (1) number of patients (%)
same,"Flu like symptoms, Grade 2",[1],0 number of patients (%)
same,"Flu like symptoms, Grade 3",[1],0 number of patients (%)
same,"Flu like symptoms, Grade 4",[1],0 number of patients (%)
same,"Flushing, Any Grade",[1],2 (3) number of patients (%)
same,"Flushing, Grade 1",[1],2 (3) number of patients (%)
same,"Flushing, Grade 2",[1],0 number of patients (%)
same,"Flushing, Grade 3",[1],0 number of patients (%)
same,"Flushing, Grade 4",[1],0 number of patients (%)
same,"Headache, Any Grade",[1],3 (4) number of patients (%)
same,"Headache, Grade 1",[1],3 (4) number of patients (%)
same,"Headache, Grade 2",[1],0 number of patients (%)
same,"Headache, Grade 3",[1],0 number of patients (%)
same,"Headache, Grade 4",[1],0 number of patients (%)
same,"Hiccups, Any Grade",[1],1 (1) number of patients (%)
same,"Hiccups, Grade 1",[1],1 (1) number of patients (%)
same,"Hiccups, Grade 2",[1],0 number of patients (%)
same,"Hiccups, Grade 3",[1],0 number of patients (%)
same,"Hiccups, Grade 4",[1],0 number of patients (%)
same,"Hypoalbuminemia, Any Grade",[1],3 (4) number of patients (%)
same,"Hypoalbuminemia, Grade 1",[1],1 (1) number of patients (%)
same,"Hypoalbuminemia, Grade 2",[1],2 (3) number of patients (%)
same,"Hypoalbuminemia, Grade 3",[1],0 number of patients (%)
same,"Hypoalbuminemia, Grade 4",[1],0 number of patients (%)
same,"Hypocalcemia, Any Grade",[1],2 (3) number of patients (%)
same,"Hypocalcemia, Grade 1",[1],0 number of patients (%)
same,"Hypocalcemia, Grade 2",[1],1 (1) number of patients (%)
same,"Hypocalcemia, Grade 3",[1],1 (1) number of patients (%)
same,"Hypocalcemia, Grade 4",[1],0 number of patients (%)
same,"Hypomagnesemia, Any Grade",[1],1 (1) number of patients (%)
same,"Hypomagnesemia, Grade 1",[1],0 number of patients (%)
same,"Hypomagnesemia, Grade 2",[1],1 (1) number of patients (%)
same,"Hypomagnesemia, Grade 3",[1],0 number of patients (%)
same,"Hypomagnesemia, Grade 4",[1],0 number of patients (%)
same,"Hyponatremia, Any Grade",[1],5 (7) number of patients (%)
same,"Hyponatremia, Grade 1",[1],3 (4) number of patients (%)
same,"Hyponatremia, Grade 2",[1],0 number of patients (%)
same,"Hyponatremia, Grade 3",[1],1 (1) number of patients (%)
same,"Hyponatremia, Grade 4",[1],1 (1) number of patients (%)
same,"Hypophosphatemia, Any Grade",[1],1 (1) number of patients (%)
same,"Hypophosphatemia, Grade 1",[1],0 number of patients (%)
same,"Hypophosphatemia, Grade 2",[1],0 number of patients (%)
same,"Hypophosphatemia, Grade 3",[1],1 (1) number of patients (%)
same,"Hypophosphatemia, Grade 4",[1],0 number of patients (%)
same,"Insomnia, Any Grade",[1],1 (1) number of patients (%)
same,"Insomnia, Grade 1",[1],1 (1) number of patients (%)
same,"Insomnia, Grade 2",[1],0 number of patients (%)
same,"Insomnia, Grade 3",[1],0 number of patients (%)
same,"Insomnia, Grade 4",[1],0 number of patients (%)
same,"Lymphocyte count decreased, Any Grade",[1],14 (19) number of patients (%)
same,"Lymphocyte count decreased, Grade 1",[1],2 (3) number of patients (%)
same,"Lymphocyte count decreased, Grade 2",[1],8 (11) number of patients (%)
same,"Lymphocyte count decreased, Grade 3",[1],3 (4) number of patients (%)
same,"Lymphocyte count decreased, Grade 4",[1],1 (1) number of patients (%)
same,"Mucositis oropharyngeal, Any Grade",[1],3 (4) number of patients (%)
same,"Mucositis oropharyngeal, Grade 1",[1],3 (4) number of patients (%)
same,"Mucositis oropharyngeal, Grade 2",[1],0 number of patients (%)
same,"Mucositis oropharyngeal, Grade 3",[1],0 number of patients (%)
same,"Mucositis oropharyngeal, Grade 4",[1],0 number of patients (%)
same,"Muscle weakness, Grade 1",[1],1(1) number of patients (%)
same,"Muscle weakness, Grade 2",[1],1 (1) number of patients (%)
same,"Muscle weakness, Grade 3",[1],0 number of patients (%)
same,"Muscle weakness, Grade 4",[1],0 number of patients (%)
same,"Myalgia, Any Grade",[1],8 (11) number of patients (%)
same,"Myalgia, Grade 1",[1],6 (8) number of patients (%)
same,"Myalgia, Grade 2",[1],2 (3) number of patients (%)
same,"Myalgia, Grade 3",[1],0 number of patients (%)
same,"Myalgia, Grade 4",[1],0 number of patients (%)
same,"Nausea, Any Grade",[1],28 (38) number of patients (%)
same,"Nausea, Grade 1",[1],22 (30) number of patients (%)
same,"Nausea, Grade 2",[1],5 (7) number of patients (%)
same,"Nausea, Grade 3",[1],1 (1) number of patients (%)
same,"Nausea, Grade 4",[1],0 number of patients (%)
same,"Neutrophil count decreased, Any Grade",[1],42 (57) number of patients (%)
same,"Neutrophil count decreased, Grade 1",[1],1 (1) number of patients (%)
same,"Neutrophil count decreased, Grade 2",[1],4 (5) number of patients (%)
same,"Neutrophil count decreased, Grade 3",[1],14 (19) number of patients (%)
same,"Neutrophil count decreased, Grade 4",[1],23 (31) number of patients (%)
same,"Non-cardiac chest pain, Any Grade",[1],1 (1) number of patients (%)
same,"Non-cardiac chest pain, Grade 1",[1],1 (1) number of patients (%)
same,"Non-cardiac chest pain, Grade 2",[1],0 number of patients (%)
same,"Non-cardiac chest pain, Grade 3",[1],0 number of patients (%)
same,"Non-cardiac chest pain, Grade 4",[1],0 number of patients (%)
same,"Paresthesia, Any Grade",[1],1 (1) number of patients (%)
same,"Paresthesia, Grade 1",[1],1 (1) number of patients (%)
same,"Paresthesia, Grade 2",[1],0 number of patients (%)
same,"Paresthesia, Grade 3",[1],0 number of patients (%)
same,"Paresthesia, Grade 4",[1],0 number of patients (%)
same,"Peripheral sensory neuropathy, Any Grade",[1],7 (10) number of patients (%)
same,"Peripheral sensory neuropathy, Grade 1",[1],7 (10) number of patients (%)
same,"Peripheral sensory neuropathy, Grade 2",[1],0 number of patients (%)
same,"Peripheral sensory neuropathy, Grade 3",[1],0 number of patients (%)
same,"Peripheral sensory neuropathy, Grade 4",[1],0 number of patients (%)
same,"Platelet count decreased, Any Grade",[1],13 (18) number of patients (%)
same,"Platelet count decreased, Grade 1",[1],7 (10) number of patients (%)
same,"Platelet count decreased, Grade 2",[1],2 (3) number of patients (%)
same,"Platelet count decreased, Grade 3",[1],4 (5) number of patients (%)
same,"Platelet count decreased, Grade 4",[1],0 number of patients (%)
same,"Presyncope, Any Grade",[1],1 (1) number of patients (%)
same,"Presyncope, Grade 1",[1],0 number of patients (%)
same,"Presyncope, Grade 2",[1],0 number of patients (%)
same,"Presyncope, Grade 3",[1],1 (1) number of patients (%)
same,"Presyncope, Grade 4",[1],0 number of patients (%)
same,"Pruritus, Any Grade",[1],3 (4) number of patients (%)
same,"Pruritus, Grade 1",[1],3 (4) number of patients (%)
same,"Pruritus, Grade 2",[1],0 number of patients (%)
same,"Pruritus, Grade 3",[1],0 number of patients (%)
same,"Pruritus, Grade 4",[1],0 number of patients (%)
same,"Purpura, Any Grade",[1],1 (1) number of patients (%)
same,"Purpura, Grade 1",[1],1 (1) number of patients (%)
same,"Purpura, Grade 2",[1],0 number of patients (%)
same,"Purpura, Grade 3",[1],0 number of patients (%)
same,"Purpura, Grade 4",[1],0 number of patients (%)
same,"Rash maculopapular, Any Grade",[1],2 (3) number of patients (%)
same,"Rash maculopapular, Grade 1",[1],2 (3) number of patients (%)
same,"Rash maculopapular, Grade 2",[1],0 number of patients (%)
same,"Rash maculopapular, Grade 3",[1],0 number of patients (%)
same,"Rash maculopapular, Grade 4",[1],0 number of patients (%)
same,"Sepsis, Any Grade",[1],2 (3) number of patients (%)
same,"Sepsis, Grade 1",[1],0 number of patients (%)
same,"Sepsis, Grade 2",[1],0 number of patients (%)
same,"Sepsis, Grade 3",[1],0 number of patients (%)
same,"Sepsis, Grade 4",[1],2 (3) number of patients (%)
same,"Sinus disorder, Any Grade",[1],1 (1) number of patients (%)
same,"Sinus disorder, Grade 1",[1],1 (1) number of patients (%)
same,"Sinus disorder, Grade 2",[1],0 number of patients (%)
same,"Sinus disorder, Grade 3",[1],0 number of patients (%)
same,"Sinus disorder, Grade 4",[1],0 number of patients (%)
same,"Tremor, Any Grade",[1],1 (1) number of patients (%)
same,"Tremor, Grade 1",[1],1 (1) number of patients (%)
same,"Tremor, Grade 2",[1],0 number of patients (%)
same,"Tremor, Grade 3",[1],0 number of patients (%)
same,"Tremor, Grade 4",[1],0 number of patients (%)
same,"Upper respiratory infection, Any Grade",[1],1 (1) number of patients (%)
same,"Upper respiratory infection, Grade 1",[1],0 number of patients (%)
same,"Upper respiratory infection, Grade 2",[1],1 (1) number of patients (%)
same,"Upper respiratory infection, Grade 3",[1],0 number of patients (%)
same,"Upper respiratory infection, Grade 4",[1],0 number of patients (%)
same,"Vomiting, Any Grade",[1],9 (12) number of patients (%)
same,"Vomiting, Grade 1",[1],7 (10) number of patients (%)
same,"Vomiting, Grade 2",[1],2 (3) number of patients (%)
same,"Vomiting, Grade 3",[1],0 number of patients (%)
same,"Vomiting, Grade 4",[1],0 number of patients (%)
same,"Weight loss, Any Grade",[1],2 (3) number of patients (%)
same,"Weight loss, Grade 1",[1],2 (3) number of patients (%)
same,"Weight loss, Grade 2",[1],0 number of patients (%)
same,"Weight loss, Grade 3",[1],0 number of patients (%)
same,"Weight loss, Grade 4",[1],0 number of patients (%)
same,"White blood cell decreased, Any Grade",[1],40 (55) number of patients (%)
same,"White blood cell decreased, Grade 1",[1],6 (8) number of patients (%)
same,"White blood cell decreased, Grade 2",[1],14 (19) number of patients (%)
same,"White blood cell decreased, Grade 3",[1],17 (23) number of patients (%)
same,"White blood cell decreased, Grade 4",[1],3 (4) number of patients (%)
same,Febrile neutropenia or grade 3-4 neutropenia lasting more than 7 days,total across the dose levels,7 patients
same,"neutropenia highest grade 3, DLT assessment period",[2],19%
same,"neutropenia highest grade 4, DLT assessment period",[2],31%
same,"neutropenia, frequency during the DLT assessment period",[2],57%
